According to ChEMBL document CHEMBL2346495, “Evaluation of HIV-1 inhibition by stereoisomers and analogues of the sesquiterpenoid hydroquinone peyssonol A” (Bioorg Med Chem Lett, 2013):

Legend:
[1] = system: Human immunodeficiency virus 1; assay: Antiviral activity against recombinant HIV1 expressing Rep-Rluc Sac II infected in human MT2 cells after 5 days by luciferase reporter gene assay; type: functional, organism-based; details: Human immunodeficiency virus 1, MT2, 120 h
How it was run: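 MT-2 human lymphocytes infected with recombinant HIV-1 NL-Rluc (Rep-Rluc Sac II) in the presence of compounds; 5-day incubation, then cells processed and virus growth quantified by expressed luciferase. EC50 values averaged from two to four experiments.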

[2] = Therapeutic index, ratio of CC50 for human MT2 cells to EC50 for recombinant HIV1 expressing Rep-Rluc Sac II; type: cell-based; details: read-out: Ratio CC50/EC50
How it was run: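 Therapeutic index computed as CC50 (XTT viability of uninfected MT-2 cells, serial dilutions) over EC50 (luciferase output after 5-day infection of MT-2 cells with HIV-1 NL-Rluc in the presence of compounds). Each input is averaged from two to four experiments.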

[3] = Cytotoxicity against human MT2 cells by XTT assay; type: cell-based
How it was run: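 Uninfected MT-2 cells, run in parallel with the antiviral screen, exposed to serially diluted compounds; viability read by XTT assay. CC50 averaged from two to four experiments.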

| EC50 [1] | SMILES | selectivity ratio [2] | CC50 [3] |
| --- | --- | --- | --- |
| 50 µM | CC1=CC[C@H]2C(C)(C)[C@@H](Br)CC[C@]2(C)[C@@H]1Cc1cc(O)c(CC(=O)O)cc1O [PEYSSONOIC ACID A] | > 2 | > 100 µM |
| 0.5 µM | C=C1CC[C@H]2C(C)(C)[C@@H](Br)CC[C@]2(C)[C@H]1Cc1cc(O)c(C=O)cc1O | 4 | 2 µM |
| 20 µM | CC(=O)OC[C@@H]1[C@@]2(C)CC[C@H](Br)C(C)(C)[C@H]2CC[C@]1(C)O | 3 | 70 µM |
| 1 µM | C=C1CC[C@H]2C(C)(C)[C@@H](Br)CC[C@]2(C)[C@@H]1Cc1cc(O)c(C=O)cc1O [PEYSSONOL A] | 4 | 4 µM |
| 4 µM | O=Cc1cc(O)c(CC2CCCCC2)cc1O | > 25 | > 100 µM |
| 1 µM | CC1(C)[C@@H](Br)CC[C@@]2(C)[C@H]1CC[C@@]1(C)Oc3cc(C=O)c(O)cc3C[C@@H]21 | 5 | 5 µM |
| 0.8 µM | CC1=C(Cc2cc(O)c(C=O)cc2O)[C@@]2(C)CC[C@H](Br)C(C)(C)[C@@H]2CC1 | 5 | 4 µM |
| 2 µM | CC1(C)[C@@H](Br)CC[C@@]2(C)[C@H]1CC[C@@](C)(O)[C@H]2CO | 44 | 90 µM |
| 0.9 µM | CC1=CC[C@H]2C(C)(C)[C@@H](Br)CC[C@]2(C)[C@@H]1Cc1cc(O)c(C=O)cc1O | 4 | 4 µM |
| 0.5 µM | C=C1CC[C@@H]2C(C)(C)[C@@H](Br)CC[C@]2(C)[C@H]1Cc1cc(O)c(C=O)cc1O | 8 | 4 µM |
| 0.7 µM | C=C1CC[C@@H]2C(C)(C)[C@@H](Br)CC[C@]2(C)[C@@H]1Cc1cc(O)c(C=O)cc1O | 7 | 5 µM |

The remaining lines, values behind:

| SMILES | EC50 [1] | selectivity ratio [2] | CC50 [3] |
| --- | --- | --- | --- |
| CC(=O)OC[C@H]1[C@@]2(C)CC[C@H](Br)C(C)(C)[C@@H]2CC[C@@]1(C)O | 10 µM | 8 | 90 µM |
| CC(=O)OC[C@H]1[C@@]2(C)CC[C@H](Br)C(C)(C)[C@H]2CC[C@]1(C)O | 40 µM | > 2 | > 100 µM |
| CC1(C)[C@@H](Br)CC[C@]2(C)[C@H]3COC(=O)O[C@]3(C)CC[C@@H]12 | 10 µM | > 10 | > 100 µM |
| CC1(C)CCC[C@@]2(C)[C@H]1CC[C@@]1(C)OC(=O)OC[C@@H]21 | 2 µM | 17 | 30 µM |
| CC(=O)OC[C@@H]1[C@@]2(C)CC[C@H](Br)C(C)(C)[C@@H]2CC[C@@]1(C)O | 10 µM | 3 | 40 µM |
| CC1(C)[C@H]2CC[C@]3(C)OC(=O)OC[C@H]3[C@@]2(C)CC[C@@H]1Br | 9 µM | > 11 | > 100 µM |
| Cc1cc(O)c(C=O)cc1O | 10 µM | 3 | 30 µM |
| CC1(C)[C@@H](Br)CC[C@@]2(C)[C@H]1CC[C@@]1(C)OC(=O)OC[C@@H]21 | 4 µM | 23 | 90 µM |
| CC1(C)[C@@H](Cl)CC[C@@]2(C)[C@H]1CC[C@@]1(C)OC(=O)OC[C@@H]21 | 10 µM | 4 | 40 µM |
| CC1(C)[C@H]2CC[C@]3(C)OC(=O)OC[C@@H]3[C@@]2(C)CC[C@@H]1Br | 7 µM | 9 | 70 µM |
| CC1(C)[C@@H](I)CC[C@@]2(C)[C@H]1CC[C@@]1(C)OC(=O)OC[C@@H]21 | 5 µM | 6 | 30 µM |
